Here are results for 21 compounds from ChEMBL document CHEMBL3872254, “Design, synthesis and biological evaluation of alkylamino biphenylamides as Hsp90 C-terminal inhibitors” (Bioorg Med Chem, 2017).

A short description of data set [1]: Anti-proliferative activity against ER positive human MCF7 cells measured after 72 hrs by MTS/PMS assay. The format is functional, cell-based. The conditions noted are these: MCF7, 72 h. The method, boiled down: (§1)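 Cells grown in 1:1 Advanced DMEM/F12 with non-essential amino acids, 2 mM L-glutamine, penicillin/streptomycin, 10% FBS, 37 °C, 5% CO2; seeded 2000/well, attached overnight. Compound added in DMSO (1% final), 72 h incubation; viable cells by MTS/PMS. 1% DMSO wells set as 100% proliferation; IC50 from separate experiments run in triplicate, mean ± SD of at least two experiments.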

Data set [2] in a line: Anti-proliferative activity against human SKBR3 cells over-expressing Her2 measured after 72 hrs by MTS/PMS assay. It counts as functional, cell-based. The conditions noted are these: SK-BR-3, 72 h. The method, boiled down:
as §1

Data set [3] addresses T1, Heat shock protein HSP90 (Homo sapiens) (UniProt P07900+P08238). Put plainly: Inhibition of C-terminal Hsp90 in human MCF7 cells assessed as degradation of Akt measured after 24 hrs by Western blot method. It counts as cell-based. The method, boiled down: (§2)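 MCF-7 cells cultured as for proliferation, exposed to compound in DMSO (1% final) for 24 h alongside geldanamycin 0.5 μM and DMSO controls. Harvested in cold PBS, lysed 1 h on ice in RIPA with 1 mM PMSF, 2 mM orthovanadate, protease inhibitors; cleared 14000g 10 min 4 °C. BCA-normalized 20 μg protein, reducing SDS-PAGE, nitrocellulose, specific antibodies, HRP secondary, chemiluminescence.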

Data set [4] has as its target T1, Heat shock protein HSP90 (Homo sapiens). Briefly: Inhibition of C-terminal Hsp90 in human MCF7 cells assessed as degradation of Her2 measured after 24 hrs by Western blot method. The format is cell-based. The method, boiled down:
as §2
On the technique in general: A western blot detects proteins with antibodies after separation by electrophoresis.

Data set [5] shares this target. Briefly: Inhibition of C-terminal Hsp90 in human MCF7 cells assessed as degradation of Raf-1 measured after 24 hrs by Western blot method. It counts as cell-based. The method, boiled down:
as §2

Data set [6] in a line: Effect on actin expression in human MCF7 cells at 0.2 to 10 uM measured after 24 hrs by Western blot method. The format is ADME, cell-based. The conditions noted are these: mcf7, 24 h. In short, it runs like this:
as §2

Data set [7] has as its target T1, Heat shock protein HSP90 (Homo sapiens). Put plainly: Inhibition of C-terminal Hsp90 in human PC3MM2 cells assessed as decrease in Hsp90-dependent refolding of thermally denatured luciferase at 0.1 to 100 uM. The format is cell-based. In short, it runs like this:
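Hsp90-dependent luciferase refolding measured in PC3-MM2 cells; compounds tested at 0.1−100 μM against DMSO vehicle, with a reference Hsp90 inhibitor as positive control.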

Active and inactive are the calls of the source. The rule behind the calls is not given here.

One may read the IC50 as the concentration that inhibits the measured activity by half. Higher therefore signals a need for much substance. In the case of `COc1cccc(-c2cc(C(=O)Nc3ccc(-c4ccc(OC5CCN(C)CC5)cc4OCCCN4C(=O)c5ccccc5C4=O)cc3)ccc2OC)c1`, the half-maximal inhibitory concentration (IC50) turned out to be 1.43 µM in data set [1] and 3.13 µM in data set [2].

For `COc1cccc(-c2cc(C(=O)Nc3ccc(-c4ccc(OC5CCN(C)CC5)cc4)cc3OCCN(C)C)ccc2OC)c1`, the figures for the IC50 in data set [1] and in data set [2] were 0.81 µM and 0.84 µM, respectively.

Consider `COc1cccc(-c2cc(C(=O)Nc3ccc(-c4ccc(OC5CCN(C)CC5)cc4)c(OCCN(C)C)c3)ccc2OC)c1`, for which the IC50 in data set [1] was found to be 0.79 µM; in data set [2] it was 0.65 µM.

Take `COCOc1cc(-c2ccc(NC(=O)c3ccc(OC)c(-c4cccc(OC)c4)c3)cc2)ccc1OC1CCN(C)CC1`: the half-inhibitory concentration (IC50) in data set [1] turned out to be 0.99 µM; in data set [2] it was 0.82 µM.

For the compound `COc1cccc(-c2cc(C(=O)Nc3ccc(-c4ccc(OC5CCN(C)CC5)cc4O)cc3)ccc2OC)c1`, the values for the IC50 in data set [1] and in data set [2] were 4.07 µM and 3.55 µM, respectively.

For `COc1cccc(-c2cc(C(=O)Nc3ccc(-c4ccc(OC5CCN(C)CC5)cc4)cc3O)ccc2OC)c1`, the IC50 in data set [1] worked out at 0.71 µM; in data set [2], 0.91 µM.

In the case of `COc1cccc(-c2cc(C(=O)Nc3ccc(-c4ccc(OC5CCN(C)CC5)cc4)cc3OCCCN(C)C)ccc2OC)c1`, the half-maximal inhibitory concentration (IC50) was 0.75 µM in data set [1] and 0.69 µM in data set [2].

As to `COc1cccc(-c2cc(C(=O)Nc3ccc(-c4ccc(OC5CCN(C)CC5)cc4OC4CCN(C)CC4)cc3)ccc2OC)c1`, the IC50 in data set [1] came out at 2.54 µM; in data set [2] it was 1.16 µM.

As for `COc1cccc(-c2cc(C(=O)Nc3ccc(-c4ccc(OC5CCN(C)CC5)c(O)c4)cc3)ccc2OC)c1`, the IC50 turned out to be 1.22 µM in data set [1] and 1.56 µM in data set [2].

As to `COc1cccc(-c2cc(C(=O)Nc3ccc(-c4ccc(OC5CCN(C)CC5)cc4)c(O)c3)ccc2OC)c1`, the values for the IC50 in data set [1] and in data set [2] were 1.8 µM and 3.43 µM, respectively.

Take `COc1cccc(-c2cc(C(=O)Nc3ccc(-c4ccc(OC5CCN(C)CC5)cc4OCCCO)cc3)ccc2OC)c1`: the 50% inhibitory concentration (IC50) in data set [1] was found to be 3.11 µM; in data set [2], 3.87 µM.

Regarding `COc1cccc(-c2cc(C(=O)Nc3ccc(-c4ccc(OC5CCN(C)CC5)cc4)cc3)ccc2OC)c1`, the IC50 in data set [1] came to 0.71 µM; in data set [2], 0.47 µM.

In the case of `COc1cccc(-c2cc(C(=O)Nc3ccc(-c4ccc(OC5CCN(C)CC5)cc4)c(OCCCN(C)C)c3)ccc2OC)c1`, the IC50 turned out to be 0.67 µM in data set [1] and 0.55 µM in data set [2].

As to `COc1cccc(-c2cc(C(=O)Nc3ccc(-c4ccc(OC5CCN(C)CC5)c(OCCCN(C)C)c4)cc3)ccc2OC)c1`, the IC50 was 1.05 µM in data set [1] and 0.75 µM in data set [2].

Regarding `COc1cccc(-c2cc(C(=O)Nc3ccc(-c4ccc(OC5CCN(C)CC5)cc4OCCCN(C)C)cc3)ccc2OC)c1`, the inhibition result in data set [3], in data set [4] and in data set [5] was “Dose-dependent effect” each time. Moreover, the IC50 in data set [1] worked out at 0.84 µM; in data set [2], 0.34 µM. For the same compound, the Activity result in data set [6] was “Non-Toxic”. Moreover, in data set [7], the inhibition entry was “Active”.

On to `COc1cccc(-c2cc(C(=O)Nc3ccc(-c4ccc(OC5CCN(C)CC5)cc4OCCN(C)C)cc3)ccc2OC)c1`, for which the IC50 in data set [1] was determined as 1.04 µM; in data set [2], 0.39 µM. For the same compound, in data set [7], the inhibition result was “Active”.

Turning to `COc1cccc(-c2cc(C(=O)Nc3ccc(-c4ccc(OC5CCN(C)CC5)cc4OCCCCN(C)C)cc3)ccc2OC)c1`, the half-inhibitory concentration (IC50) stood at 1.12 µM in data set [1] and 1.27 µM in data set [2].

`COc1cccc(-c2cc(C(=O)Nc3ccc(-c4ccc(OC5CCN(C)CC5)cc4OC4CCCCC4)cc3)ccc2OC)c1`: the half-inhibitory concentration (IC50) in data set [1] was 2.36 µM; in data set [2] it was 3.24 µM.

As for `COCOc1cc(OC2CCN(C)CC2)ccc1-c1ccc(NC(=O)c2ccc(OC)c(-c3cccc(OC)c3)c2)cc1`, the concentration for half-maximal inhibition (IC50) was 1.38 µM in data set [1] and 1.14 µM in data set [2].

As for `COc1cccc(-c2cc(C(=O)Nc3ccc(-c4ccc(OC5CCN(C)CC5)cc4OCCCOC(C)=O)cc3)ccc2OC)c1`, the IC50 in data set [1] is 2.49 µM; in data set [2], 1.96 µM.

Consider `COc1cccc(-c2cc(C(=O)Nc3ccc(-c4ccc(OC5CCN(C)CC5)c(OCCN(C)C)c4)cc3)ccc2OC)c1`, for which the half-inhibitory concentration (IC50) in data set [1] is 0.7 µM; in data set [2] it was 0.4 µM.
